According to ChEMBL document CHEMBL1629618, “SOS regulation of qnrB expression” (2009):

Experiments:
Format in all cases: functional
[1] = tested on: Escherichia coli; assay: Induction of qnrB1 gene expression in lexA- and recA- positive Escherichia coli J53 at 0.2 ug/ml after 15 mins by quantitative PCR method relative to control
How it was run: (§1)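 Plasmid-bearing strains grown in triplicate in LB broth at 37°C to exponential phase. At OD600 0.08 to 0.1, mitomycin C 0.2 μg/ml was added, with one culture left untreated as control. RNA was stabilised, extracted and DNase-treated, then reverse-transcribed with gene-specific reverse primers for real-time qPCR. Levels were calculated by 2−ΔΔCT relative to the unsupplemented control. Experiments repeated at least twice.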

[2] = tested on: Escherichia coli; assay: Induction of qnrB1 gene expression in lexA- and recA- positive Escherichia coli J53 at 0.2 ug/ml after 30 mins by quantitative PCR method relative to control; how it was run: as §1
[3] = tested on: Escherichia coli; assay: Induction of qnrB4 gene expression in lexA- and recA- positive Escherichia coli J53 at 0.2 ug/ml after 15 mins by quantitative PCR method relative to control; how it was run: as §1
[4] = tested on: Escherichia coli; assay: Induction of qnrB4 gene expression in lexA- and recA- positive Escherichia coli J53 at 0.2 ug/ml after 30 mins by quantitative PCR method relative to control; how it was run: as §1
[5] = tested on: Escherichia coli; assay: Induction of qnrA1 gene expression in lexA- and recA- positive Escherichia coli J53 at 0.2 ug/ml after 30 mins by quantitative PCR method relative to control; how it was run: as §1
[6] = tested on: Escherichia coli; assay: Induction of qnrB4 gene expression in lexA- and recA- positive Escherichia coli AB1157 at 0.2 ug/ml after 30 mins by quantitative PCR method relative to control; how it was run: as §1
[7] = tested on: Escherichia coli; assay: Induction of qnrB4 gene expression in recA-positive lexA deficient Escherichia coli AB1157 expressing deffective lexA gene at 0.2 ug/ml after 30 mins by quantitative PCR method relative to control; how it was run: as §1
[8] = tested on: Escherichia coli; assay: Induction of qnrB4 gene expression in recA-positive Escherichia coli DM49 expressing protease-resistant lexA at 0.2 ug/ml after 30 mins by quantitative PCR method relative to control; how it was run: as §1

Structure (SMILES): CO[C@@]12[C@H](COC(N)=O)C3=C(C(=O)C(C)=C(N)C3=O)N1C[C@@H]1N[C@@H]12 [MITOMYCIN]
- fold change (FC) [1]: 2.6
- fold change (FC) [2]: 2.8
- fold change (FC) [3]: 8.2
- fold change (FC) [4]: 7.9
- fold change (FC) [5]: 0.9
- fold change (FC) [6]: 2
- fold change (FC) [7]: 1
- fold change (FC) [8]: 1
